For series [1], the target named is T1, Sodium/glucose cotransporter 2 (Homo sapiens, UniProt P31639).
T1 sequence (P31639 whole entry): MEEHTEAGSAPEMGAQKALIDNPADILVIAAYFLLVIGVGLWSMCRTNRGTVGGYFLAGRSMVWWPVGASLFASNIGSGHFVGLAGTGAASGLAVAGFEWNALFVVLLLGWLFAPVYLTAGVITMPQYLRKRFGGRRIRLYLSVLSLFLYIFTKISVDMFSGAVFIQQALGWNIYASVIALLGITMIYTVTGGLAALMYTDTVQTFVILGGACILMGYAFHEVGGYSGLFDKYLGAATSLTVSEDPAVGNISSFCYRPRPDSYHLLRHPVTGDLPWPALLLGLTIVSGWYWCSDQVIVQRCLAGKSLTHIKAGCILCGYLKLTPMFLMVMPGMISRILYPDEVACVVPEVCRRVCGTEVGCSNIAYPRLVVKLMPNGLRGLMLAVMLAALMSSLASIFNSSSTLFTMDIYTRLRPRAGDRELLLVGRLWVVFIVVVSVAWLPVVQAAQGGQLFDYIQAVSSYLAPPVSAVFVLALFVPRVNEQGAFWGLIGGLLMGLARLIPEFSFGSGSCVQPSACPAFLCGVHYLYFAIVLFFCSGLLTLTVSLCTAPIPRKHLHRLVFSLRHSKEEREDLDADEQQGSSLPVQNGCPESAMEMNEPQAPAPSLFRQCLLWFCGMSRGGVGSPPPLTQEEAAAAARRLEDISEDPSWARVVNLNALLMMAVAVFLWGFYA
Description: Inhibition of human SGLT2 transfected in HEK293.ETN cells assessed as AMG uptake after 1.5 hrs by scintillation counting. The class given is cell-based. The procedure, abridged: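 Full-length human SGLT2 in pEAK15, stably expressed in HEK293.ETN (puromycin-selected clones). Cells plated 1 × 10⁵/well in DMEM/10% FBS, 48 h, 37 °C. Compound plus 40 µCi/mL [¹⁴C]AMG in sodium or sodium-free Tris/Hepes buffer pH 7.2, 1.5 h at 37 °C with shaking. Washed, uptake read by scintillation counting. Eight concentrations in triplicate. Sodium-free value subtracted from sodium value.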

Series [2] deals with T2, Sodium/glucose cotransporter 1 (Homo sapiens, UniProt P13866).
T2 sequence (P13866 whole entry): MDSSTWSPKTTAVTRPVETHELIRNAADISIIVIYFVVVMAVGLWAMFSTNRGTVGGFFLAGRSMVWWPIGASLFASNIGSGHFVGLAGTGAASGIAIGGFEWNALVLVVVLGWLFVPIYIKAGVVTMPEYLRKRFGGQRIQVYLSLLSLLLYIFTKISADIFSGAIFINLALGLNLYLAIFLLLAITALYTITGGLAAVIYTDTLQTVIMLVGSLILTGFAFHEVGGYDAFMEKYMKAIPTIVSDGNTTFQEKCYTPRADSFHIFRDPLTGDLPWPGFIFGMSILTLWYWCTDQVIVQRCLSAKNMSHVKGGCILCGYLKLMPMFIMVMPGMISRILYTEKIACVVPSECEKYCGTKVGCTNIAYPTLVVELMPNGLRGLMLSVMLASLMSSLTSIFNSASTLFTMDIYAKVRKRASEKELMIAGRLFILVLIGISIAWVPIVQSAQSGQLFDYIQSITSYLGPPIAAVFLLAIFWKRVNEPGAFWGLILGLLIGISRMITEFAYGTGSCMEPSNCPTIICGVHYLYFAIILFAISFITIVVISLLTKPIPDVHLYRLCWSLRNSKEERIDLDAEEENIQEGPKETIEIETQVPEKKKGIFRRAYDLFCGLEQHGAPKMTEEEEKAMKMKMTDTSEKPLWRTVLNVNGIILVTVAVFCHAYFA
The series can be described thus: Inhibition of human SGLT1 transfected in COS-7 cells assessed as AMG uptake after 2 hrs by scintillation counting. The class given is cell-based. The procedure, abridged:
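Transient transfection of human SGLT1 plasmid into COS-7 cells, which were cryopreserved until use. Seeded at 1 × 10⁵ cells/well in DMEM + 10% FBS, 48 h at 37 °C, 5% CO₂. Exposed to inhibitor with 40 µCi/mL [¹⁴C]AMG in Na⁺ or Na⁺-free Tris/Hepes buffer pH 7.2 for 2 h at 37 °C, shaking. Eight concentrations, triplicate. Na⁺-dependent uptake taken as Na⁺ minus Na⁺-free signal.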

A further series concerns Mus musculus. The series can be described thus: Toxicity in CD1 mouse assessed as induction of severe diarrhea at 25 mg/kg, po after 6 hrs. Type of series: organism-based. Set-up: dose 25 mg/kg, route oral. The note with it: in vivo. The procedure, abridged:
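CD1 mice given a single oral dose of 25 mg/kg. Watched for diarrhea at 6 h.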

The IC50 is the concentration at which inhibition is half-maximal. Turning to `CCc1ccc(Cc2cc3c(cc2Cl)CO[C@]32O[C@H](CN=[N+]=[N-])[C@@H](O)[C@H](O)[C@H]2O)cc1`, the figures for the half-inhibitory concentration (IC50) in series [1] and in series [2] were 0.01 µM and 1 µM, respectively.

For `Cc1cccc(Cc2cc3c(cc2Cl)CO[C@]32O[C@H](CO)[C@@H](O)[C@H](O)[C@H]2O)c1F`, the IC50 was 0.0008 µM in series [1] and 1.5 µM in series [2].

For the molecule `Cc1cc(F)ccc1Cc1cc2c(cc1Cl)CO[C@]21O[C@H](CO)[C@@H](O)[C@H](O)[C@H]1O`, the results for the IC50 in series [1] and in series [2] were 0.1 µM and 1 µM, respectively.

`OC[C@H]1O[C@]2(OCc3cc(Cl)c(Cc4ccc(OC(F)(F)F)cc4)cc32)[C@H](O)[C@@H](O)[C@@H]1O`: the half-maximal inhibitory concentration (IC50) in series [1] was 0.0003 µM; in series [2], 3.1 µM.

As for `CCOc1ccc(Cc2cc3c(cc2Cl)CO[C@]32O[C@H](CO)[C@@H](O)[C@H](O)[C@H]2O)cc1`, the half-inhibitory concentration (IC50) in series [1] came to 0.0065 µM; in series [2] it was 1.3 µM.

Take `CCOc1ccc(Cc2cc3c(cc2Cl)CO[C@]32O[C@H](CO)[C@@H](O)[C@H](O)[C@H]2O)cc1Cl`: the 50% inhibitory concentration (IC50) in series [1] was found to be 0.068 µM; in series [2] it was 10.5 µM.

Consider `CCc1ccc(Cc2cc3c(cc2Cl)CO[C@]32O[C@H](COCC(F)(F)F)[C@@H](O)[C@H](O)[C@H]2O)cc1`, for which the IC50 in series [1] is 0.07 µM; in series [2] it was 14 µM.

For `CCOc1cc(F)ccc1Cc1cc2c(cc1Cl)CO[C@]21O[C@H](CO)[C@@H](O)[C@H](O)[C@H]1O`, the half-maximal inhibitory concentration (IC50) was found to be 1 µM in series [1] and 10 µM in series [2].

For `CCc1ccc(C2(c3cc4c(cc3Cl)CO[C@]43O[C@H](CO)[C@@H](O)[C@H](O)[C@H]3O)CC2)cc1`, the IC50 amounted to 0.0013 µM in series [1] and 6 µM in series [2].

For `CCc1ccc(Cc2cc3c(cc2Cl)CO[C@]32O[C@H](CN)[C@@H](O)[C@H](O)[C@H]2O)cc1`, the values for the concentration for half-maximal inhibition (IC50) in series [1] and in series [2] were 0.1 µM and more than 100 µM, respectively.

In the case of `COc1c(C)cccc1Cc1cc2c(cc1Cl)CO[C@]21O[C@H](CO)[C@@H](O)[C@H](O)[C@H]1O`, the 50% inhibitory concentration (IC50) in series [1] was found to be 0.01 µM; in series [2], 1 µM.

As to `CCc1ccc(C(=O)c2cc3c(cc2Cl)CO[C@]32O[C@H](CO)[C@@H](O)[C@H](O)[C@H]2O)cc1`, the results for the half-inhibitory concentration (IC50) in series [1] and in series [2] were 0.022 µM and 43 µM, respectively.

`CCc1ccc(C(F)(F)c2cc3c(cc2Cl)CO[C@]32O[C@H](CO)[C@@H](O)[C@H](O)[C@H]2O)cc1`: the IC50 in series [1] came to 0.007 µM; in series [2] it was 1.6 µM.

For the molecule `CC(C)c1ccc(Cc2cc3c(cc2Cl)CO[C@]32O[C@H](CO)[C@@H](O)[C@H](O)[C@H]2O)cc1`, the half-maximal inhibitory concentration (IC50) stood at 0.0071 µM in series [1] and 2.5 µM in series [2].

Consider `CCOc1ccc(Cc2ccc3c(c2)[C@]2(OC3)O[C@H](CO)[C@@H](O)[C@H](O)[C@H]2O)cc1`, for which, in series [2], the half-inhibitory concentration (IC50) was 10 µM.

For the molecule `CCc1ccc(Cc2cc3c(cc2F)CO[C@]32O[C@H](CO)[C@@H](O)[C@H](O)[C@H]2O)cc1`, the half-inhibitory concentration (IC50) worked out at 0.0086 µM in series [1] and 5.3 µM in series [2].

For `CCc1ccc(Cc2cccc3c2CO[C@]32O[C@H](CO)[C@@H](O)[C@H](O)[C@H]2O)cc1`, the concentration for half-maximal inhibition (IC50) in series [1] is more than 1 µM.

For `CCc1ccc(Cc2cc3c(cc2Cl)CO[C@]32O[C@H](CO)[C@@H](O)[C@H](O)[C@H]2O)cc1`, the IC50 came to 0.0066 µM in series [1] and 0.6 µM in series [2]. In addition, in the series with Mus musculus, the Activity entry was “Toxic”.

Regarding `CCOc1ccc(Cc2cc3c(cc2Cl)CO[C@]32O[C@H](CO)[C@@H](O)[C@H](O)[C@H]2O)c(C)c1`, the IC50 in series [1] is more than 1 µM; in series [2], 1 µM.

`CC(C)(C)c1ccc(Cc2cc3c(cc2Cl)CO[C@]32O[C@H](CO)[C@@H](O)[C@H](O)[C@H]2O)cc1`: the half-inhibitory concentration (IC50) in series [1] amounted to 0.013 µM; in series [2], 9.7 µM.

As to `COc1ccc(Cc2cc3c(cc2Cl)CO[C@]32O[C@H](CO)[C@@H](O)[C@H](O)[C@H]2O)cc1`, the 50% inhibitory concentration (IC50) in series [1] came to 0.0025 µM; in series [2], 0.2 µM.

On to `CCc1ccc(Cc2cc3c(cc2Cl)CO[C@]32O[C@H](COC)[C@@H](O)[C@H](O)[C@H]2O)cc1`, for which the half-inhibitory concentration (IC50) in series [1] was found to be 0.0058 µM; in series [2], 2.7 µM.

Take `CCOc1ccc(Cc2cc3c(cc2Cl)CO[C@]32O[C@H](CO)[C@@H](O)[C@H](O)[C@H]2O)c(Cl)c1`: the concentration for half-maximal inhibition (IC50) in series [1] is more than 1 µM; in series [2], 10 µM.

As to `COc1ccc(Cc2cc3c(cc2Cl)CO[C@]32O[C@H](CO)[C@@H](O)[C@H](O)[C@H]2O)c(C)c1`, the half-maximal inhibitory concentration (IC50) in series [1] was more than 1 µM; in series [2], 10 µM.

The values above are taken from ChEMBL document CHEMBL1156745, “Exploration of O-spiroketal C-arylglucosides as novel and selective renal sodium-dependent glucose co-transporter 2 (SGLT2) inhibitors” (Bioorg Med Chem Lett, 2009).
